From ChEMBL document CHEMBL3588805, “Characterization and Biological Activities of Ocellatin Peptides from the Skin Secretion of the Frog Leptodactylus pustulatus” (J Nat Prod, 2015) come the findings set out here.

One data set deals with Salmonella enterica. Briefly: Antibacterial activity against Salmonella choleraesuis ATCC 14028 assessed as inhibition of visible bacterial growth incubated at 37 degC for 24 hrs by CLSI protocol based method. It is filed as functional. Conditions: ATCC 14028, 24 h. In outline:
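Strain grown at 37 °C in Mueller-Hinton broth to log phase (1 × 10^8 CFU/mL). Broth microdilution per CLSI (2012) with 2-fold peptide dilutions in Mueller-Hinton broth, 6.25–800 μg/mL, final inoculum 5 × 10^5 CFU/mL. Incubated 24 h, 37 °C, aerobic. MIC is the lowest concentration giving absorbance below 0.05 at 600 nm. Meropenem control. Triplicate, two independent experiments.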

The nature of data set [1]: Cytotoxicity against mouse NIH/3T3 cells at antibacterial MIC (Escherichia coli ATCC 25922) assessed as reduction in cell index incubated for 60 hrs. The format is cell-based. Conditions: nih3t3, 60 h.
Data set [2] is described as follows: Toxicity in human RBC assessed as induction of hemolysis at antibacterial MIC (Escherichia coli ATCC 25922) incubated for 1 hr at 37 degC. The format is cell-based, Erythrocyte. Conditions: human red blood cells (RBC), read-out: Activity. In outline: (§1)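 Human RBCs collected in EDTA (1.8 mg/mL), washed three times, resuspended in 0.85% saline, mixed with an equal volume of peptide solution (100–800 μg/mL). 1 h at 37 °C, centrifuged at 10000g for 1 min, supernatant absorbance read at 550 nm. Saline and 0.1% (v/v) Triton X as 0 and 100% controls. % hemolysis = (A peptide − A saline)/(A Triton − A saline) × 100.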

A short description of data set [3]: Toxicity in human RBC assessed as induction of hemolysis at 800 ug/mL incubated for 1 hr at 37 degC. The format is cell-based, Erythrocyte. Conditions: human red blood cells (RBC), read-out: Activity. In outline:
as §1

The next data set relates to Staphylococcus aureus. Briefly: Antibacterial activity against Staphylococcus aureus […] assessed as inhibition of visible bacterial growth incubated at 37 degC for 24 hrs by CLSI protocol based method. The format is functional. In outline:
(§2)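 Broth microdilution per CLSI 2012. Strains grown at 37 °C in Mueller-Hinton broth to log phase (1 × 10^8 CFU/mL). Peptide 2-fold serial dilutions, 6.25–800 μg/mL, in Mueller-Hinton broth; final inoculum 5 × 10^5 CFU/mL per well. Aerobic incubation 24 h at 37 °C. MIC is the lowest concentration with no visible growth (A600 < 0.05). Meropenem control for Gram-negatives, oxacillin for S. aureus. Triplicate, two independent experiments.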

The subject of another data set is Escherichia coli. The data set can be described thus: Antibacterial activity against Escherichia coli ATCC 25922 assessed as inhibition of visible bacterial growth incubated at 37 degC for 24 hrs by CLSI protocol based method. The format is functional. The following applies: ATCC 25922, 24 h. In outline: as §2
The next data set deals with Klebsiella pneumoniae. Briefly: Antibacterial activity against Klebsiella pneumoniae ATCC 700603 assessed as inhibition of visible bacterial growth incubated at 37 degC for 24 hrs by CLSI protocol based method. The following applies: ATCC 700603, 24 h. It is filed as functional. In outline: as §2

Each structure is given as a SMILES string. Converted amounts (≈) assume the structure as drawn. Where a SMILES comes first, the peptide text is derived from it.

By MIC is commonly meant the lowest concentration that inhibits growth of the organism. `CC[C@H](C)[C@H](NC(=O)[C@H](CCCCN)NC(=O)CNC(=O)[C@H](CCSC)NC(=O)[C@H](C)NC(=O)[C@H](Cc1cnc[nH]1)NC(=O)[C@H](C)NC(=O)[C@@H](NC(=O)[C@H](CC(C)C)NC(=O)[C@H](CCC(N)=O)NC(=O)[C@H](CCCCN)NC(=O)CNC(=O)[C@H](C)NC(=O)[C@H](CC(=O)O)NC(=O)[C@H](CCCCN)NC(=O)[C@@H](NC(=O)[C@@H](NC(=O)[C@H](CC(=O)O)NC(=O)[C@H](Cc1ccccc1)NC(=O)[C@@H](NC(=O)CN)C(C)C)[C@@H](C)CC)[C@@H](C)CC)C(C)C)C(=O)N[C@@H](C)C(=O)N[C@@H](CCC(=O)O)C(=O)N[C@@H](CCCCN)C(=O)N[C@H](C(N)=O)C(C)C` (H-GVFDIIKDAGKQLVAHAMGKIAEKV-NH2): the MIC in the data set on Salmonella enterica was above 300 µM; in the data set with Staphylococcus aureus it was above 300 µM; with Escherichia coli it was 300 µM (≈ 791 µg/mL); in the data set on Klebsiella pneumoniae it was above 300 µM. Also, in data set [1], the Activity entry is reported as “Non-toxic”. Moreover, the hemolysis at 1 h in data set [2] was 1.98%. Further, the hemolysis at 1 h, 800 ug/mL in data set [3] came to 1.98%.
For `CC[C@H](C)[C@H](NC(=O)[C@H](CCCCN)NC(=O)CNC(=O)[C@H](CCSC)NC(=O)[C@H](C)NC(=O)[C@H](CCCNC(=N)N)NC(=O)[C@H](C)NC(=O)[C@@H](NC(=O)[C@H](CC(C)C)NC(=O)[C@H](CCC(N)=O)NC(=O)[C@H](CCCCN)NC(=O)CNC(=O)[C@H](C)NC(=O)CNC(=O)[C@H](CCCCN)NC(=O)[C@@H](NC(=O)[C@@H](NC(=O)[C@H](CC(=O)O)NC(=O)[C@H](Cc1ccccc1)NC(=O)[C@@H](NC(=O)CN)C(C)C)[C@@H](C)CC)[C@@H](C)CC)[C@@H](C)CC)C(=O)N[C@@H](C)C(=O)N[C@@H](CCC(=O)O)C(=O)N[C@@H](CCCCN)C(=O)N[C@H](C(=O)NCC(=O)N[C@@H](CC(C)C)C(=O)N[C@@H](CC(N)=O)C(=O)N[C@@H](CCCCN)C(=O)N[C@@H](CC(=O)O)C(=O)NCC(=O)N[C@@H](CC(N)=O)C(=O)O)C(C)C` (H-GVFDIIKGAGKQLIARAMGKIAEKVGLNKDGN-OH), the MIC with Salmonella enterica is 240 µM (≈ 795 µg/mL); with Staphylococcus aureus it was 240 µM (≈ 795 µg/mL); in the data set on Escherichia coli it was 60 µM (≈ 199 µg/mL); in the data set on Klebsiella pneumoniae it was 240 µM (≈ 795 µg/mL). In addition, in data set [1], the Activity result is given as “Non-toxic”. Further, in data set [2], the hemolysis at 1 h stood at 0%. For the same compound, in data set [3], the hemolysis at 1 h, 800 ug/mL is 8.09%.
`CC[C@H](C)[C@H](NC(=O)[C@H](CC(C)C)NC(=O)[C@H](CCC(N)=O)NC(=O)[C@H](CCCCN)NC(=O)CNC(=O)[C@H](C)NC(=O)CNC(=O)[C@H](CCCCN)NC(=O)[C@@H](NC(=O)[C@@H](NC(=O)[C@H](CC(=O)O)NC(=O)[C@H](Cc1ccccc1)NC(=O)[C@@H](NC(=O)CN)C(C)C)[C@@H](C)CC)[C@@H](C)CC)C(=O)N[C@@H](C)C(=O)N[C@@H](Cc1cnc[nH]1)C(=O)N[C@@H](C)C(=O)N[C@@H](CCSC)C(=O)N[C@@H](CCC(=O)O)C(=O)N[C@@H](CCCCN)C(=O)N[C@H](C(=O)N[C@@H](C)C(=O)N[C@@H](CCC(=O)O)C(=O)N[C@@H](CCCCN)C(=O)N[C@H](C(=O)NCC(=O)N[C@@H](CC(C)C)C(=O)N[C@@H](CC(N)=O)C(=O)N[C@@H](CCCCN)C(=O)N[C@@H](CC(=O)O)C(=O)NCC(=O)N[C@@H](CC(N)=O)C(=O)O)C(C)C)[C@@H](C)CC` (H-GVFDIIKGAGKQLIAHAMEKIAEKVGLNKDGN-OH): the MIC with Salmonella enterica is above 240 µM; in the data set on Staphylococcus aureus it was above 240 µM; in the data set on Escherichia coli it was 120 µM (≈ 404 µg/mL); with Klebsiella pneumoniae it was above 240 µM. Besides, the Activity entry in data set [1] is given as “Non-toxic”. Moreover, in data set [2], the hemolysis at 1 h was determined as 0%. Also, in data set [3], the hemolysis at 1 h, 800 ug/mL stood at 0.69%.
Regarding `CC[C@H](C)[C@H](NC(=O)[C@H](CCCCN)NC(=O)CNC(=O)[C@H](CCSC)NC(=O)[C@H](C)NC(=O)[C@H](Cc1cnc[nH]1)NC(=O)[C@H](C)NC(=O)[C@@H](NC(=O)[C@H](CC(C)C)NC(=O)[C@H](CCC(N)=O)NC(=O)[C@H](CCCCN)NC(=O)CNC(=O)[C@H](C)NC(=O)CNC(=O)[C@H](CCCCN)NC(=O)[C@@H](NC(=O)[C@@H](NC(=O)[C@H](CC(=O)O)NC(=O)[C@H](Cc1ccccc1)NC(=O)[C@@H](NC(=O)CN)C(C)C)[C@@H](C)CC)[C@@H](C)CC)[C@@H](C)CC)C(=O)N[C@@H](C)C(=O)N[C@@H](CCC(=O)O)C(=O)N[C@@H](CCCCN)C(=O)N[C@H](C(N)=O)C(C)C` (H-GVFDIIKGAGKQLIAHAMGKIAEKV-NH2), the MIC in the data set on Salmonella enterica was 310 µM (≈ 804 µg/mL); in the data set on Staphylococcus aureus, above 310 µM; with Escherichia coli, 80 µM (≈ 208 µg/mL); in the data set on Klebsiella pneumoniae, 310 µM (≈ 804 µg/mL). Besides, the Activity result in data set [1] is recorded as “Non-toxic”. Moreover, the hemolysis at 1 h in data set [2] amounted to 0.19%. Besides, in data set [3], the hemolysis at 1 h, 800 ug/mL was 4.29%.
As to `CC[C@H](C)[C@H](NC(=O)[C@H](CCCCN)NC(=O)CNC(=O)[C@@H](NC(=O)[C@H](C)NC(=O)[C@H](Cc1cnc[nH]1)NC(=O)[C@H](C)NC(=O)[C@@H](NC(=O)[C@H](CC(C)C)NC(=O)[C@H](CCC(N)=O)NC(=O)[C@H](CCCCN)NC(=O)CNC(=O)[C@H](C)NC(=O)[C@H](CC(=O)O)NC(=O)[C@H](CCCCN)NC(=O)[C@@H](NC(=O)[C@@H](NC(=O)[C@H](CC(=O)O)NC(=O)[C@H](Cc1ccccc1)NC(=O)[C@@H](NC(=O)CN)C(C)C)[C@@H](C)CC)[C@@H](C)CC)C(C)C)[C@@H](C)O)C(=O)N[C@@H](C)C(=O)N[C@@H](CCC(=O)O)C(=O)N[C@@H](CCCCN)C(=O)N[C@H](C(N)=O)C(C)C` (H-GVFDIIKDAGKQLVAHATGKIAEKV-NH2), the MIC with Salmonella enterica, in the data set on Staphylococcus aureus, in the data set on Escherichia coli and in the data set on Klebsiella pneumoniae was above 310 µM throughout. Further, the Activity entry in data set [1] was “Non-toxic”. Besides, in data set [2], the hemolysis at 1 h is 0%. The hemolysis at 1 h, 800 ug/mL in data set [3] was determined as 0%.
For the compound `CC[C@H](C)[C@H](NC(=O)[C@H](CCCCN)NC(=O)CNC(=O)[C@H](CCSC)NC(=O)[C@H](C)NC(=O)[C@H](Cc1cnc[nH]1)NC(=O)[C@H](C)NC(=O)[C@@H](NC(=O)[C@H](CC(C)C)NC(=O)[C@H](CCC(N)=O)NC(=O)[C@H](CCCNC(=N)N)NC(=O)CNC(=O)[C@H](C)NC(=O)[C@H](CC(=O)O)NC(=O)[C@H](CCCCN)NC(=O)[C@@H](NC(=O)[C@@H](NC(=O)[C@H](CC(=O)O)NC(=O)[C@H](Cc1ccccc1)NC(=O)[C@@H](NC(=O)CN)C(C)C)[C@@H](C)CC)[C@@H](C)CC)C(C)C)C(=O)N[C@@H](C)C(=O)N[C@@H](CCC(=O)O)C(=O)N[C@@H](CCCCN)C(=O)N[C@H](C(N)=O)C(C)C` (H-GVFDIIKDAGRQLVAHAMGKIAEKV-NH2), the MIC in the data set with Salmonella enterica is above 300 µM; with Staphylococcus aureus, above 300 µM; with Escherichia coli, 300 µM (≈ 800 µg/mL); in the data set with Klebsiella pneumoniae, above 300 µM. Besides, the Activity result in data set [1] is “Non-toxic”. In addition, the hemolysis at 1 h in data set [2] was 4.05%. The hemolysis at 1 h, 800 ug/mL in data set [3] is 4.05%.
Regarding `CC[C@H](C)[C@H](NC(=O)[C@H](C)NC(=O)[C@H](Cc1cnc[nH]1)NC(=O)[C@H](C)NC(=O)[C@@H](NC(=O)[C@H](CC(C)C)NC(=O)[C@H](CC(=O)O)NC(=O)[C@H](CCCCN)NC(=O)CNC(=O)[C@H](C)NC(=O)CNC(=O)[C@H](CCCCN)NC(=O)[C@@H](NC(=O)[C@@H](NC(=O)[C@H](CC(=O)O)NC(=O)[C@@H](NC(=O)[C@@H](NC(=O)CN)C(C)C)[C@@H](C)CC)[C@@H](C)CC)[C@@H](C)CC)[C@@H](C)CC)C(=O)NCC(=O)N[C@@H](CCCCN)C(=O)N[C@@H](CC(C)C)C(=O)N[C@@H](C)C(=O)N[C@@H](CCC(=O)O)C(=O)N[C@@H](CCCCN)C(=O)N[C@H](C(N)=O)C(C)C` (H-GVIDIIKGAGKDLIAHAIGKLAEKV-NH2), the MIC is above 320 µM in the data set on Salmonella enterica, above 320 µM in the data set with Staphylococcus aureus, 320 µM (≈ 809 µg/mL) in the data set with Escherichia coli and above 320 µM in the data set with Klebsiella pneumoniae. For the same compound, the Activity result in data set [1] is “Non-toxic”. In data set [2], the hemolysis at 1 h amounted to 0.69%. In data set [3], the hemolysis at 1 h, 800 ug/mL was determined as 0.69%.
